Like-named read-outs stand apart in the source and are kept apart here. Each block holds one compound with its values, some of them ahead of it.
Legend:
[1] = tested on: L. donovani MHOM-ET-67/L82 axenic amastigotes; assay: In vitro growth inhibition of axenically cultured L. donovani amastigotes; assay type: cell-based, Leishmania donovani; conditions: SI = IC50 in L6 cells / IC50 in parasites
[2] = tested on: T. cruzi Tulahuen C4 amastigotes; assay: In vitro growth inhibition of T. cruzi amastigotes in infected L6 myoblasts; assay type: cell-based, Trypanosoma cruzi; conditions: for activity designation against T. cruzi: classes by IC50 criteria of b15; for fold increase of T. cruzi IC50 compared to the nitro-containing analog: non-nitro triazoles 19 and 31 versus 17 and 29
[3] = tested on: T.b. rhodesiense STIB 900 trypomastigotes; assay: In vitro growth inhibition of T. b. rhodesiense bloodstream form trypomastigotes; assay type: cell-based, Trypanosoma brucei rhodesiense; conditions: for activity designation against T.b. rhodesiense: classes by IC50 criteria of b15
[4] = tested on: L6 cells (rat skeletal myoblasts); assay: Cytotoxicity assessment using L6 cells; assay type: cell-based; conditions: read-out: Cytotox. L6 IC-50
T. cruzi = conditions: 2 mg/kg/day for 50 days, mice, acute phase of infection; cited from earlier work
[5] = 15 mg/kg given i.p. for 30 days; cited from earlier work
[6] = Reduction potential by cyclic voltammetry; assay type: physicochemical; conditions: cyclic voltammetry relative to Ag/AgCl
How it was run: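 Half-wave reduction potentials (E1/2) measured by cyclic voltammetry against an Ag/AgCl reference electrode, using a carbon mesh working electrode and a Pt wire counter electrode. The supporting electrolyte was 0.1M tetrabutylammonium hexafluorophosphate (TBAPF6).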

[7] = cited from earlier work
[8] = SI = IC50 in L6 cells / IC50 in parasites

Compound: 6-Methyl-4-N-[3-(2-nitro-1H-1,2,4-triazol-1-yl)propyl]-pyrimidin-2,4-diamine hydrochloride [Compound 22]
L. donovani axen. SI [1]: ∼3
T. cruzi SI [2, 8]: >8
activity designation against T. cruzi [2]: moderately active (IC50 = 4.0-60 μM)
T.b.rhodesiense SI [3, 8]: >131
IC50 [4]: > 286 µM

Compound: Cl.FC(F)(F)c1cc(CNCCCCn2cncn2)cc(C(F)(F)F)c1 [Compound 31, {[3,5-bis(Trifluoromethyl)phenyl]methyl}[4-(1H-1,2,4-triazol-1-yl)butyl]amine hydrochloride]
fold increase of T. cruzi IC50 compared to the nitro-containing analog [2]: 730 fold

Compound: Cl.O=[N+]([O-])c1ncn(CCCNc2c3ccccc3nc3ccccc23)n1 [Compound 1, 9-[(3-nitro-1H-1,2,4-triazolyl)-propylamino]acridine hydrochloride]
fraction of cures (T. cruzi): 20%
peripheral parasite levels (T. cruzi): rapid and persistent drop
toxicity in vivo [5]: demonstrated toxicity

Compound: O=C1C(Cl)=C(NCCCn2cnc([N+](=O)[O-])n2)C(=O)c2ccccc21 [Compound 25, 2-Chloro-3-{[3-(3-nitro-1H-1,2,4-triazol-1-yl)propyl]amino}-1,4-dihydronaphthalene-1,4-dione]
fold greater effect on T. cruzi growth than 2-nitroimidazole counterpart ([2]; 3-nitrotriazole versus its 2-nitroimidazole analog): 2 fold

Compound: Cl.O=[N+]([O-])c1ncn(CCCNCc2ccc(C(F)(F)F)cc2)n1 [Compound 37, [3-(3-Nitro-1H-1,2,4-triazol-1-yl)propyl]({[4-(trifluoromethyl)phenyl]methyl})amine hydrochloride]
activity designation against T. cruzi [2]: active

Compound: Cl.Cl.O=[N+]([O-])c1ncn(CCCN2CCN(c3ccc(C(F)(F)F)cc3)CC2)n1 [Compound 42, 1-[3-(3-Nitro-1H-1,2,4-triazol-1-yl)propyl]-4-[4-(trifluoromethyl)phenyl]piperazine dihydrochloride]
fold increased antichagasic activity compared to 40 and 41 ([2]; T. cruzi in vitro): about 10 fold

E1/2 reduction potential ([6]; in DMSO): -1.04 V
Compound: Cl.Cl.O=[N+]([O-])c1ncn(CCCCN2CCN(Cc3ccc(C(F)(F)F)cc3)CC2)n1 [Compound 41, 1-[4-(3-Nitro-1H-1,2,4-triazol-1-yl)butyl]-4-{[4-(trifluoromethyl)phenyl]methyl}piperazine dihydrochloride]

E1/2 reduction potential ([6]; in DMSO): -1.03 V
Compound: Cl.O=[N+]([O-])c1nccn1CCCNc1nc(-c2ccccc2)nc2ccccc12 [Compound 8, N-[3-(2-Nitro-1H-imidazol-1-yl)propyl]-2-phenylquinazolin-4-amine hydrochloride]

E1/2 reduction potential ([6]; in CH3CN): -1.18 V
Compound: Cl.O=[N+]([O-])c1ncn(CCCCNc2ccnc3cc(Cl)ccc23)n1 [Compound 17, 7-Chloro-N-[4-(3-nitro-1H-1,2,4-triazol-1-yl)butyl]quinolin-4-amine hydrochloride]
activity designation against T.b. rhodesiense [3]: active

Compound: Cl.Clc1ccc2c(NCCCCn3cncn3)ccnc2c1 [Compound 19, 7-Chloro-N-[4-(1H-1,2,4-triazol-1-yl)butyl]quinolin-4-amine]
L. donovani axen. SI [1]: ∼1
fold increase of T. cruzi IC50 compared to the nitro-containing analog [2]: 658 fold

Compound: Cl.Cl.O=[N+]([O-])c1nccn1CCCN1CCN(Cc2ccc(C(F)(F)F)cc2)CC1 [Compound 39, 1-[3-(2-Nitro-1H-imidazol-1-yl)propyl]-4-{[4-(trifluoromethyl)phenyl]methyl}piperazine dihydrochloride]
L. donovani axen. SI [1]: ∼1

Compound: CC1CS(=O)(=O)CCN1/N=C/c1ccc([N+](=O)[O-])o1 (centres unmarked) [Nifurtimox, 4-(5-nitrofurfurylidenamino)-3-methylthio-morpholine-1,1-dioxide]
E1/2 reduction potential [7]: -0.88 V

Compound: Cc1cc(NCCCn2ccnc2[N+](=O)[O-])nc(N)n1.Cl [Compound 11, 6-Methyl-4-N-[3-(2-nitro-1H-imidazol-1-yl)propyl]-pyrimidin-2,4-diamine hydrochloride]
L. donovani axen. SI [1]: ∼3

Compound: Cl.O=[N+]([O-])c1ncn(CCCNCc2cc(C(F)(F)F)cc(C(F)(F)F)c2)n1 [Compound 29, {[3,5-bis(Trifluoromethyl)phenyl]methyl}[3-(3-nitro-1H-1,2,4-triazol-1-yl)propyl]amine hydrochloride]
activity designation against T. cruzi [2]: active
E1/2 reduction potential ([6]; in DMSO): -1.07 V

Compound: Cl.O=[N+]([O-])c1nccn1CCCNCc1cc(C(F)(F)F)cc(C(F)(F)F)c1 [Compound 26]
L. donovani axen. SI [1]: ∼2

E1/2 reduction potential ([6]; in DMSO): -1.04 V
Compound: Cl.O=[N+]([O-])c1ncn(CCCNc2nc(-c3ccccc3)nc3ccccc23)n1 [Compound 20, N-[3-(3-Nitro-1H-1,2,4-triazol-1-yl)propyl]-2-phenyl-quinazolin-4-amine hydrochloride]

Compound: Cl.Cl.O=[N+]([O-])c1ncn(CCCN2CCN(Cc3ccc(C(F)(F)F)cc3)CC2)n1 [Compound 40, 1-[3-(3-Nitro-1H-1,2,4-triazol-1-yl)propyl]-4-{[4-(trifluoromethyl)phenyl]methyl}piperazine dihydrochloride]
SI ([2]; Table 2, T. cruzi, IC50 in L6 cells / IC50 in parasites): >562

Compound: Cl.O=[N+]([O-])c1ncn(CCCN(Cc2ccc(C(F)(F)F)cc2)Cc2ccc(C(F)(F)F)cc2)n1 [Compound 38, [3-(3-Nitro-1H-1,2,4-triazol-1-yl)propyl]bis({[4-(trifluoromethyl)phenyl]methyl})amine hydrochloride]
activity designation against T. cruzi [2]: active
activity designation against T.b. rhodesiense [3]: active
E1/2 reduction potential ([6]; in DMSO): -1.06 V

From PMC3258117 (Journal of Medicinal Chemistry, 2011)
